Published values gathered from unrelated publications.
Lines come from different studies, so protocols differ. pEC50, pIC50, pKi: −log10 of the molar value.
GLP1R: Glucagon-like peptide 1 receptor (GLP1R, Homo sapiens, UniProt P43220)
DRD3: D(3) dopamine receptor (DRD3, Homo sapiens, UniProt P35462)
MDM4: Protein Mdm4 (MDM4, Homo sapiens, UniProt O15151)
Cnr1: Cannabinoid receptor 1 (Cnr1, Mus musculus, UniProt P47746)

`CC[C@H](C)[C@H](NC(=O)[C@H](CC(C)C)NC(=O)[C@H](Cc1c[nH]c2ccccc12)NC(=O)[C@H](CC(=O)O)NC(=O)[C@@H](NC(=O)[C@H](Cc1ccccc1)NC(=O)[C@H](CCC(=O)O)NC(=O)[C@H](CCCCN)NC(=O)[C@H](C)NC(=O)[C@H](C)NC(=O)[C@H](CCCCN)NC(=O)[C@H](CCC(=O)O)NC(=O)[C@H](CC(=O)O)NC(=O)[C@H](CC(C)C)NC(=O)[C@H](Cc1c[nH]cn1)NC(=O)[C@H](CCC(N)=O)NC(=O)[C@@H](NC(=O)[C@@H](NC(=O)[C@H](CC(=O)O)NC(=O)[C@H](CO)NC(=O)[C@@H](NC(=O)[C@H](Cc1ccccc1)NC(=O)[C@@H](NC(=O)CNC(=O)[C@H](CCC(=O)O)NC(=O)[C@H](C)NC(=O)[C@@H](N)Cc1c[nH]cn1)[C@@H](C)O)[C@@H](C)O)C(C)C)[C@@H](C)O)[C@@H](C)CC)C(=O)N[C@@H](CC(N)=O)C(=O)NCC(=O)NCC(=O)N1CCC[C@H]1C(=O)O` gave a pEC50 of 9.35 (GLP1R; reporter gene, agonist, luciferase).
For `C[C@H]1COCCN1c1nc(NCc2cccnc2C(F)(F)F)c2cccnc2n1`, the pIC50 was under 4.48 (A-type voltage-gated potassium channel KCND3 (KCND3, Homo sapiens, UniProt Q9UK17); ion current, inhibitor).
`CSCC[C@H](NC(=O)[C@H](CCC(=O)O)NC(=O)[C@@H]1CCCN1C(=O)[C@@H](NC(=O)[C@@H]1CCCN1)[C@@H](C)O)C(=O)N[C@@H](CCCNC(=N)N)C(=O)N[C@@H](CCC(=O)O)C(=O)N[C@@H](CCCCN)C(=O)N[C@@H](CC(C)C)C(=O)N[C@H]1CSSC[C@@H]2NC(=O)[C@@H](NC(=O)[C@H](CC(C)C)NC(=O)[C@@H](NC(=O)[C@H](CCC(N)=O)NC(=O)[C@H](CC(C)C)NC(=O)[C@H](CC(=O)O)NC(=O)[C@@H]3CCC(=O)N3)[C@@H](C)O)CSSC[C@H](NC(=O)CNC(=O)[C@H](CC(=O)O)NC(=O)[C@H]([C@@H](C)O)NC2=O)C(=O)N[C@@H](CO)C(=O)N[C@@H](CCSC)C(=O)N[C@@H]([C@@H](C)O)C(=O)N[C@@H](CC(=O)O)C(=O)N[C@@H](CC(C)C)C(=O)N[C@@H](CO)C(=O)N[C@@H](C)C(=O)N[C@@H](CC(C)C)C(=O)N[C@H](C(=O)O)CSSC[C@@H](C(=O)NCC(=O)NCC(=O)N2CCC[C@H]2C(=O)N[C@@H](CCCNC(=N)N)C(=O)N[C@@H](Cc2c[nH]c3ccccc23)C(=O)N[C@@H](CO)C(=O)N[C@H](C(=O)N[C@@H](CCC(=O)O)C(=O)N[C@@H](C)C(=O)O)[C@@H](C)O)NC(=O)[C@H](C(C)C)NC(=O)[C@H](CCCNC(=N)N)NC(=O)[C@H](C(C)C)NC(=O)[C@H](CC(C)C)NC(=O)[C@H](C)NC(=O)[C@H](CCCNC(=N)N)NC(=O)[C@H](C(C)C)NC(=O)[C@H](Cc2ccccc2)NC(=O)[C@H](Cc2c[nH]cn2)NC(=O)[C@H](Cc2c[nH]cn2)NC(=O)CNC1=O` gave a pKi of 9.15 (Relaxin receptor 2 (RXFP2, Homo sapiens, UniProt Q8WXD0); ligand displacement in cells).
For `CCCC[C@@H](NC(=O)[C@@H](N)Cc1ccc(O)cc1)C(=O)NCC(=O)N[C@@H](Cc1ccc(F)cc1)C(=O)N(C)CCC[C@@]1(c2ccc(F)cc2)OCc2cc(C#N)ccc21`, the pKi was 5.37 (DRD3; ligand displacement, radioligand).
`CC(C)[C@@H]1NC(=O)[C@H](CO)NC(=O)[C@H](CO)NC(=O)[C@H](CO)N(C)C(=O)[C@H](CC(=O)O)NC(=O)[C@H](CO)NC(=O)[C@H](Cc2ccccc2)NC(=O)CSC[C@@H](C(=O)NCC(N)=O)NC(=O)[C@H](CC(N)=O)NC(=O)[C@H](CCCNC(=N)N)NC(=O)[C@H](Cc2ccc(-c3ccccc3)cc2)NC(=O)[C@H](Cc2ccc(-c3ccccc3)cc2)NC(=O)[C@H](CC(N)=O)NC(=O)[C@@H]2CCCN2C1=O` gave a pKi of 6.13 (MDM4; ligand displacement, TR-FRET).
`Cc1cc(O)cc(C)c1C[C@H](N)C(=O)N[C@H](C)C(=O)NCC(=O)N[C@@H](Cc1ccc(Cl)cc1)C(=O)N(C)CCC[C@@]1(c2ccc(F)cc2)OCc2cc(C#N)ccc21` has a pKi of 6.05 (DRD3; ligand displacement, radioligand).
`Cc1cccc(-c2ccnc3c(C(N)=O)cnn23)c1` gave a pIC50 of 7.17 (Toll-like receptor 8 (TLR8, Homo sapiens, UniProt Q9NR97); reporter gene).
With `CCCc1cc2cc(-n3nc(C)c4c3CC(C)(C)CC4=O)cc(N[C@H]3CC[C@H](O)CC3)c2c(=O)[nH]1` the pIC50 was under 4.30 (Heat shock protein 75 kDa, mitochondrial (TRAP1, Homo sapiens, UniProt Q12931); ligand displacement, FP).
The pKi of `CC(C)(O)[C@@H](Nc1nc(Cl)nc2c1ncn2[C@H]1[C@H](O)[C@H](O)[C@]2(CO)C[C@H]12)C1CC1` is reported as 5.87 (DRD3; ligand displacement, radioligand).
`CC(C)NCC1CCc2cc(CO)c([N+](=O)[O-])cc2N1` (stereo not drawn) has a pIC50 of 5.13 (DRD3; ligand displacement, radioligand).
The pKi of `O=C(O)[C@H]1O[C@@H](Oc2cc(O)cc(/C=C/c3ccc(O)cc3)c2)[C@H](O)[C@@H](O)[C@@H]1O` is reported as under 4.00 (Cnr1; ligand displacement, radioligand; cell membranes).
`COc1cc(N)c(Cl)cc1C(=O)NC1CCN(CCCOc2ccc(F)cc2)CC1OC` (stereo not drawn) gave a pIC50 of 5.20 (DRD3; ligand displacement, radioligand).
For `O=C(O[C@@H]1Cc2c(O)cc(O)cc2O[C@@H]1c1cc(O)c(O)c(O)c1)c1cc(O)c(O)c(O)c1`, the pKi was 5.23 (Maltase-glucoamylase (Homo sapiens, UniProt O43451); enzyme activity, inhibitor).
With `CC(C)C[C@H](NC(=O)[C@H](Cc1ccc(O)cc1)NC(=O)[C@H](CO)NC(=O)[C@H](CO)NC(=O)[C@@H](NC(=O)[C@H](CC(=O)O)NC(=O)[C@H](CO)NC(=O)[C@@H](NC(=O)[C@H](Cc1ccc(O)cc1)NC(=O)[C@@H](NC(=O)CNC(=O)[C@H](CC(=O)O)NC(=O)[C@H](C)NC(=O)[C@@H](N)Cc1c[nH]cn1)[C@@H](C)O)[C@@H](C)O)C(C)C)C(=O)N[C@@H](CCC(N)=O)C(=O)N[C@@H](CC(=O)O)C(=O)N[C@@H](CCC(N)=O)C(=O)N[C@@H](C)C(=O)N[C@@H](C)C(=O)N[C@@H](CCCCN)C(=O)N[C@@H](CCC(=O)O)C(=O)N[C@@H](Cc1ccccc1)C(=O)N[C@H](C(=O)N[C@@H](CO)C(=O)N[C@@H](Cc1c[nH]c2ccccc12)C(=O)N[C@@H](CC(C)C)C(=O)N[C@@H](CCCCN)C(=O)N[C@H](C(=O)NCC(=O)N[C@@H](CCCNC(=N)N)C(=O)NCC(=O)O)[C@@H](C)O)C(C)C` the pEC50 was 9.36 (GLP1R; reporter gene, agonist, luciferase).
The pIC50 of `CC(CCc1ccc(O)cc1)NCCc1ccc(O)c(O)c1` (stereo not drawn) is reported as 6.28 (DRD3; ligand displacement, radioligand).
`CCCCNNC(=O)c1ccc(Br)cc1` gave a pIC50 of under 4.00 (Histone deacetylase 5 (HDAC5, Homo sapiens, UniProt Q9UQL6); enzyme activity, inhibitor, fluorescence).
The pKi of `C/C(N)=N\C(=N/S(=O)(=O)c1ccc(C(F)(F)F)cc1)N1C[C@H](c2ccccc2)C(c2ccc(Cl)cc2)=N1` is reported as 8.64 (Cnr1; ligand displacement, radioligand; cell membranes).
The pEC50 of `CC[C@H](C)[C@H](NC(=O)[C@H](Cc1ccccc1)NC(=O)[C@H](CCC(=O)O)NC(=O)[C@H](CCCCN)NC(=O)[C@H](C)NC(=O)[C@H](C)NC(=O)[C@H](CCC(N)=O)NC(=O)CNC(=O)[C@H](CCC(=O)O)NC(=O)[C@H](CC(C)C)NC(=O)[C@H](Cc1ccc(O)cc1)NC(=O)[C@H](CO)NC(=O)[C@@H](NC(=O)[C@@H](NC(=O)[C@H](CC(=O)O)NC(=O)[C@H](CO)NC(=O)[C@@H](NC(=O)[C@H](Cc1ccc(O)cc1)NC(=O)[C@@H](NC(=O)CNC(=O)[C@H](CCC(=O)O)NC(=O)[C@H](C)NC(=O)[C@@H](N)Cc1c[nH]cn1)[C@@H](C)O)[C@@H](C)O)[C@@H](C)CC)[C@@H](C)O)C(=O)N[C@@H](C)C(=O)N[C@@H](Cc1c[nH]c2ccccc12)C(=O)N[C@@H](CC(C)C)C(=O)N[C@H](C(=O)N[C@@H](CC(N)=O)C(=O)NCC(=O)N[C@@H](CCCNC(=N)N)C(=O)NCC(=O)O)C(C)C` is reported as 9.06 (GLP1R; reporter gene, agonist, luciferase).
For `CO[C@H]1C[C@H](O[C@H]2[C@H](C)O[C@@H](O[C@@H]3/C(C)=C/C[C@@H]4C[C@@H](C[C@]5(C=C[C@H](C)[C@@H](C6CCCCC6)O5)O4)OC(=O)[C@@H]4C=C(C)[C@@H](O)[C@H]5OC/C(=C\C=C\[C@@H]3C)[C@]54O)C[C@@H]2OC)O[C@@H](C)[C@@H]1O`, the pIC50 was 4.36 (Nuclear receptor subfamily 1 group I member 3 (Homo sapiens, UniProt Q14994); reporter gene, antagonist).
`CC(C)C[C@H](NC(=O)[C@H](Cc1c[nH]c2ccccc12)NC(=O)[C@H](C)NC(=O)[C@@H](NC(=O)[C@H](Cc1ccccc1)NC(=O)[C@H](CO)NC(=O)[C@H](CCC(N)=O)NC(=O)[C@H](C)NC(=O)[C@H](C)NC(=O)[C@H](CCC(N)=O)NC(=O)[C@H](CC(=O)O)NC(=O)[C@H](CCC(N)=O)NC(=O)[C@H](CC(C)C)NC(=O)[C@H](Cc1ccc(O)cc1)NC(=O)[C@H](CO)NC(=O)[C@H](CO)NC(=O)[C@@H](NC(=O)[C@H](CC(=O)O)NC(=O)[C@H](CO)NC(=O)[C@@H](NC(=O)[C@H](Cc1ccc(O)cc1)NC(=O)[C@@H](NC(=O)CNC(=O)[C@H](CCC(=O)O)NC(=O)[C@H](C)NC(=O)[C@@H](N)Cc1c[nH]cn1)[C@@H](C)O)[C@@H](C)O)C(C)C)C(C)C)C(=O)N[C@@H](CCCCN)C(=O)N[C@@H](CO)C(=O)NCC(=O)N[C@@H](CCC(N)=O)C(=O)N1CCC[C@H]1C(=O)O` gave a pEC50 of 7.53 (GLP1R; reporter gene, agonist, luciferase).
`CC(C)[C@@H]1NC(=O)[C@H](CO)NC(=O)[C@H](CO)NC(=O)[C@H](CO)N(C)C(=O)[C@H](CC(=O)O)NC(=O)[C@H](CO)NC(=O)[C@H](Cc2ccccc2)NC(=O)CSC[C@@H](C(=O)NCC(N)=O)NC(=O)[C@H](CC(N)=O)NC(=O)[C@H](CCCNC(=N)N)NC(=O)[C@H](C)NC(=O)[C@H](Cc2ccc(-c3ccccc3)cc2)NC(=O)[C@H](CC(N)=O)NC(=O)[C@@H]2CCCN2C1=O` has a pIC50 of under 5.00 (MDM4; ligand displacement, TR-FRET).
